Laboratory results taken from ChEMBL document CHEMBL1909556, “Synthesis and properties of novel 2'-O-alkoxymethyl-modified nucleic acids” (Bioorg Med Chem Lett, 2011).
Activity calls are given as the source filed them. The rule behind the calls is not given here.

Legend:
Nucleic Acid [1] = assay: Binding affinity to A12 RNA assessed as change in melting temperature at 2 uM compound at pH 7; type: nucleic-acid assay
[2] = Nuclease stability of compound assessed as snake venom phosphodiesterase-mediated degradation at 10 uM after 2 hrs by RP-HPLC analysis; type: physicochemical
Summary of the method: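 Snake venom phosphodiesterase digestion at 4 × 10^-4 units/ml of 10 μM oligoribonucleotide for 2 h. Buffer was 50 mM Tris-HCl pH 8.5 with 72 mM NaCl and 14 mM MgCl2. The degradation ratio was estimated by reversed-phase HPLC.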

Nucleic Acid [3] = assay: Binding affinity to dA12 DNA assessed as change in melting temperature at 2 uM compound at pH 7; type: nucleic-acid assay

SMILES | ΔTm (Nucleic Acid [1]) [°C] | Stability [2] | Activity (Nucleic Acid [3])
O=c1ccn([C@@H]2O[C@H](COP(=O)(O)O[C@H]3[C@@H](OCOCC(F)F)[C@H](n4ccc(=O)[nH]c4=O)O[C@@H]3COP(=O)(O)O[C@H]3[C@@H](OCOCC(F)F)[C@H](n4ccc(=O)[nH]c4=O)O[C@@H]3COP(=O)(O)O[C@H]3[C@@H](OCOCC(F)F)[C@H](n4ccc(=O)[nH]c4=O)O[C@@H]3COP(=O)(O)O[C@H]3[C@@H](OCOCC(F)F)[C@H](n4ccc(=O)[nH]c4=O)O[C@@H]3COP(=O)(O)O[C@H]3[C@@H](OCOCC(F)F)[C@H](n4ccc(=O)[nH]c4=O)O[C@@H]3COP(=O)(O)O[C@H]3[C@@H](OCOCC(F)F)[C@H](n4ccc(=O)[nH]c4=O)O[C@@H]3COP(=O)(O)O[C@H]3[C@@H](OCOCC(F)F)[C@H](n4ccc(=O)[nH]c4=O)O[C@@H]3COP(=O)(O)O[C@H]3[C@@H](OCOCC(F)F)[C@H](n4ccc(=O)[nH]c4=O)O[C@@H]3COP(=O)(O)O[C@H]3[C@@H](OCOCC(F)F)[C@H](n4ccc(=O)[nH]c4=O)O[C@@H]3COP(=O)(O)O[C@H]3[C@@H](OCOCC(F)F)[C@H](n4ccc(=O)[nH]c4=O)O[C@@H]3COP(=O)(O)O[C@H]3[C@@H](OCOCC(F)F)[C@H](n4ccc(=O)[nH]c4=O)O[C@@H]3CO)[C@@H](O)[C@H]2OCOCC(F)F)c(=O)[nH]1 | 3.5 | – | –
N#CCCOCO[C@@H]1[C@H](O)[C@@H](COP(=O)(O)O[C@H]2[C@@H](OCOCCC#N)[C@H](n3ccc(=O)[nH]c3=O)O[C@@H]2COP(=O)(O)O[C@H]2[C@@H](OCOCCC#N)[C@H](n3ccc(=O)[nH]c3=O)O[C@@H]2COP(=O)(O)O[C@H]2[C@@H](OCOCCC#N)[C@H](n3ccc(=O)[nH]c3=O)O[C@@H]2COP(=O)(O)O[C@H]2[C@@H](OCOCCC#N)[C@H](n3ccc(=O)[nH]c3=O)O[C@@H]2COP(=O)(O)O[C@H]2[C@@H](OCOCCC#N)[C@H](n3ccc(=O)[nH]c3=O)O[C@@H]2COP(=O)(O)O[C@H]2[C@@H](OCOCCC#N)[C@H](n3ccc(=O)[nH]c3=O)O[C@@H]2COP(=O)(O)O[C@H]2[C@@H](OCOCCC#N)[C@H](n3ccc(=O)[nH]c3=O)O[C@@H]2COP(=O)(O)O[C@H]2[C@@H](OCOCCC#N)[C@H](n3ccc(=O)[nH]c3=O)O[C@@H]2COP(=O)(O)O[C@H]2[C@@H](OCOCCC#N)[C@H](n3ccc(=O)[nH]c3=O)O[C@@H]2COP(=O)(O)O[C@H]2[C@@H](OCOCCC#N)[C@H](n3ccc(=O)[nH]c3=O)O[C@@H]2COP(=O)(O)O[C@H]2[C@@H](OCOCCC#N)[C@H](n3ccc(=O)[nH]c3=O)O[C@@H]2CO)O[C@H]1n1ccc(=O)[nH]c1=O | 2.8 | Stable | –
O=c1ccn([C@@H]2O[C@H](COP(=O)(O)O[C@H]3[C@@H](OCOCCCl)[C@H](n4ccc(=O)[nH]c4=O)O[C@@H]3COP(=O)(O)O[C@H]3[C@@H](OCOCCCl)[C@H](n4ccc(=O)[nH]c4=O)O[C@@H]3COP(=O)(O)O[C@H]3[C@@H](OCOCCCl)[C@H](n4ccc(=O)[nH]c4=O)O[C@@H]3COP(=O)(O)O[C@H]3[C@@H](OCOCCCl)[C@H](n4ccc(=O)[nH]c4=O)O[C@@H]3COP(=O)(O)O[C@H]3[C@@H](OCOCCCl)[C@H](n4ccc(=O)[nH]c4=O)O[C@@H]3COP(=O)(O)O[C@H]3[C@@H](OCOCCCl)[C@H](n4ccc(=O)[nH]c4=O)O[C@@H]3COP(=O)(O)O[C@H]3[C@@H](OCOCCCl)[C@H](n4ccc(=O)[nH]c4=O)O[C@@H]3COP(=O)(O)O[C@H]3[C@@H](OCOCCCl)[C@H](n4ccc(=O)[nH]c4=O)O[C@@H]3COP(=O)(O)O[C@H]3[C@@H](OCOCCCl)[C@H](n4ccc(=O)[nH]c4=O)O[C@@H]3COP(=O)(O)O[C@H]3[C@@H](OCOCCCl)[C@H](n4ccc(=O)[nH]c4=O)O[C@@H]3COP(=O)(O)O[C@H]3[C@@H](OCOCCCl)[C@H](n4ccc(=O)[nH]c4=O)O[C@@H]3CO)[C@@H](O)[C@H]2OCOCCCl)c(=O)[nH]1 | 11 | Unstable | inactive
O=c1ccn([C@@H]2O[C@H](COP(=O)(O)O[C@H]3[C@@H](OCOCC(Cl)(Cl)Cl)[C@H](n4ccc(=O)[nH]c4=O)O[C@@H]3COP(=O)(O)O[C@H]3[C@@H](OCOCC(Cl)(Cl)Cl)[C@H](n4ccc(=O)[nH]c4=O)O[C@@H]3COP(=O)(O)O[C@H]3[C@@H](OCOCC(Cl)(Cl)Cl)[C@H](n4ccc(=O)[nH]c4=O)O[C@@H]3COP(=O)(O)O[C@H]3[C@@H](OCOCC(Cl)(Cl)Cl)[C@H](n4ccc(=O)[nH]c4=O)O[C@@H]3COP(=O)(O)O[C@H]3[C@@H](OCOCC(Cl)(Cl)Cl)[C@H](n4ccc(=O)[nH]c4=O)O[C@@H]3COP(=O)(O)O[C@H]3[C@@H](OCOCC(Cl)(Cl)Cl)[C@H](n4ccc(=O)[nH]c4=O)O[C@@H]3COP(=O)(O)O[C@H]3[C@@H](OCOCC(Cl)(Cl)Cl)[C@H](n4ccc(=O)[nH]c4=O)O[C@@H]3COP(=O)(O)O[C@H]3[C@@H](OCOCC(Cl)(Cl)Cl)[C@H](n4ccc(=O)[nH]c4=O)O[C@@H]3COP(=O)(O)O[C@H]3[C@@H](OCOCC(Cl)(Cl)Cl)[C@H](n4ccc(=O)[nH]c4=O)O[C@@H]3COP(=O)(O)O[C@H]3[C@@H](OCOCC(Cl)(Cl)Cl)[C@H](n4ccc(=O)[nH]c4=O)O[C@@H]3COP(=O)(O)O[C@H]3[C@@H](OCOCC(Cl)(Cl)Cl)[C@H](n4ccc(=O)[nH]c4=O)O[C@@H]3CO)[C@@H](O)[C@H]2OCOCC(Cl)(Cl)Cl)c(=O)[nH]1 | -0.8 | Unstable | –
CCOCO[C@@H]1[C@H](O)[C@@H](COP(=O)(O)O[C@H]2[C@@H](OCOCC)[C@H](n3ccc(=O)[nH]c3=O)O[C@@H]2COP(=O)(O)O[C@H]2[C@@H](OCOCC)[C@H](n3ccc(=O)[nH]c3=O)O[C@@H]2COP(=O)(O)O[C@H]2[C@@H](OCOCC)[C@H](n3ccc(=O)[nH]c3=O)O[C@@H]2COP(=O)(O)O[C@H]2[C@@H](OCOCC)[C@H](n3ccc(=O)[nH]c3=O)O[C@@H]2COP(=O)(O)O[C@H]2[C@@H](OCOCC)[C@H](n3ccc(=O)[nH]c3=O)O[C@@H]2COP(=O)(O)O[C@H]2[C@@H](OCOCC)[C@H](n3ccc(=O)[nH]c3=O)O[C@@H]2COP(=O)(O)O[C@H]2[C@@H](OCOCC)[C@H](n3ccc(=O)[nH]c3=O)O[C@@H]2COP(=O)(O)O[C@H]2[C@@H](OCOCC)[C@H](n3ccc(=O)[nH]c3=O)O[C@@H]2COP(=O)(O)O[C@H]2[C@@H](OCOCC)[C@H](n3ccc(=O)[nH]c3=O)O[C@@H]2COP(=O)(O)O[C@H]2[C@@H](OCOCC)[C@H](n3ccc(=O)[nH]c3=O)O[C@@H]2COP(=O)(O)O[C@H]2[C@@H](OCOCC)[C@H](n3ccc(=O)[nH]c3=O)O[C@@H]2CO)O[C@H]1n1ccc(=O)[nH]c1=O | -2.5 | Unstable | –
O=c1ccn([C@@H]2O[C@H](COP(=O)(O)O[C@H]3[C@@H](OCOCC(F)(F)F)[C@H](n4ccc(=O)[nH]c4=O)O[C@@H]3COP(=O)(O)O[C@H]3[C@@H](OCOCC(F)(F)F)[C@H](n4ccc(=O)[nH]c4=O)O[C@@H]3COP(=O)(O)O[C@H]3[C@@H](OCOCC(F)(F)F)[C@H](n4ccc(=O)[nH]c4=O)O[C@@H]3COP(=O)(O)O[C@H]3[C@@H](OCOCC(F)(F)F)[C@H](n4ccc(=O)[nH]c4=O)O[C@@H]3COP(=O)(O)O[C@H]3[C@@H](OCOCC(F)(F)F)[C@H](n4ccc(=O)[nH]c4=O)O[C@@H]3COP(=O)(O)O[C@H]3[C@@H](OCOCC(F)(F)F)[C@H](n4ccc(=O)[nH]c4=O)O[C@@H]3COP(=O)(O)O[C@H]3[C@@H](OCOCC(F)(F)F)[C@H](n4ccc(=O)[nH]c4=O)O[C@@H]3COP(=O)(O)O[C@H]3[C@@H](OCOCC(F)(F)F)[C@H](n4ccc(=O)[nH]c4=O)O[C@@H]3COP(=O)(O)O[C@H]3[C@@H](OCOCC(F)(F)F)[C@H](n4ccc(=O)[nH]c4=O)O[C@@H]3COP(=O)(O)O[C@H]3[C@@H](OCOCC(F)(F)F)[C@H](n4ccc(=O)[nH]c4=O)O[C@@H]3COP(=O)(O)O[C@H]3[C@@H](OCOCC(F)(F)F)[C@H](n4ccc(=O)[nH]c4=O)O[C@@H]3CO)[C@@H](O)[C@H]2OCOCC(F)(F)F)c(=O)[nH]1 | 4.5 | – | –
O=c1ccn([C@@H]2O[C@H](COP(=O)(O)O[C@H]3[C@@H](O)[C@H](n4ccc(=O)[nH]c4=O)O[C@@H]3COP(=O)(O)O[C@H]3[C@@H](O)[C@H](n4ccc(=O)[nH]c4=O)O[C@@H]3COP(=O)(O)O[C@H]3[C@@H](O)[C@H](n4ccc(=O)[nH]c4=O)O[C@@H]3COP(=O)(O)O[C@H]3[C@@H](O)[C@H](n4ccc(=O)[nH]c4=O)O[C@@H]3COP(=O)(O)O[C@H]3[C@@H](O)[C@H](n4ccc(=O)[nH]c4=O)O[C@@H]3COP(=O)(O)O[C@H]3[C@@H](O)[C@H](n4ccc(=O)[nH]c4=O)O[C@@H]3COP(=O)(O)O[C@H]3[C@@H](O)[C@H](n4ccc(=O)[nH]c4=O)O[C@@H]3COP(=O)(O)O[C@H]3[C@@H](O)[C@H](n4ccc(=O)[nH]c4=O)O[C@@H]3COP(=O)(O)O[C@H]3[C@@H](O)[C@H](n4ccc(=O)[nH]c4=O)O[C@@H]3COP(=O)(O)O[C@H]3[C@@H](O)[C@H](n4ccc(=O)[nH]c4=O)O[C@@H]3COP(=O)(O)O[C@H]3[C@@H](O)[C@H](n4ccc(=O)[nH]c4=O)O[C@@H]3CO)[C@@H](O)[C@H]2O)c(=O)[nH]1 | 0 | – | –
O=c1ccn([C@@H]2O[C@H](COP(=O)(O)O[C@H]3[C@@H](OCOCC(Cl)Cl)[C@H](n4ccc(=O)[nH]c4=O)O[C@@H]3COP(=O)(O)O[C@H]3[C@@H](OCOCC(Cl)Cl)[C@H](n4ccc(=O)[nH]c4=O)O[C@@H]3COP(=O)(O)O[C@H]3[C@@H](OCOCC(Cl)Cl)[C@H](n4ccc(=O)[nH]c4=O)O[C@@H]3COP(=O)(O)O[C@H]3[C@@H](OCOCC(Cl)Cl)[C@H](n4ccc(=O)[nH]c4=O)O[C@@H]3COP(=O)(O)O[C@H]3[C@@H](OCOCC(Cl)Cl)[C@H](n4ccc(=O)[nH]c4=O)O[C@@H]3COP(=O)(O)O[C@H]3[C@@H](OCOCC(Cl)Cl)[C@H](n4ccc(=O)[nH]c4=O)O[C@@H]3COP(=O)(O)O[C@H]3[C@@H](OCOCC(Cl)Cl)[C@H](n4ccc(=O)[nH]c4=O)O[C@@H]3COP(=O)(O)O[C@H]3[C@@H](OCOCC(Cl)Cl)[C@H](n4ccc(=O)[nH]c4=O)O[C@@H]3COP(=O)(O)O[C@H]3[C@@H](OCOCC(Cl)Cl)[C@H](n4ccc(=O)[nH]c4=O)O[C@@H]3COP(=O)(O)O[C@H]3[C@@H](OCOCC(Cl)Cl)[C@H](n4ccc(=O)[nH]c4=O)O[C@@H]3COP(=O)(O)O[C@H]3[C@@H](OCOCC(Cl)Cl)[C@H](n4ccc(=O)[nH]c4=O)O[C@@H]3CO)[C@@H](O)[C@H]2OCOCC(Cl)Cl)c(=O)[nH]1 | 10.8 | Unstable | inactive
